Laboratory results as given in ChEMBL document CHEMBL1136753, “Optimization of 2-phenylaminoimidazo[4,5-h]isoquinolin-9-ones: orally active inhibitors of lck kinase” (J Med Chem, 2003).
pEC50, pIC50: −log10 of the molar value.

Columns and labels:
[1] = target: Tyrosine-protein kinase Lck (Homo sapiens, UniProt P06239); experiment: Inhibition of p56 Lck tyrosine kinase
Jurkat = experiment: Inhibition of Calcium release in jurkat cells; type: functional, cell-based; conditions: Homo sapiens
Method in brief: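 Jurkat cells loaded with Fluo-3, washed in HBSS with 1 mM CaCl₂, 1 mM MgCl₂, 10 mM HEPES, 2 mM probenecid, 1% FBS, pH 7.4. Final 3 × 10⁵ cells/mL. Compound added for 15 min at room temperature, then anti-CD3 (clone X35, final 0.25 µg/mL). FLIPR fluorescence followed for 13 min. Peak minus baseline plotted against concentration gives EC₅₀. Mean of two or more experiments in duplicate ± SD.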

tissue or blood = type: functional, tissue-based; conditions: Homo sapiens
Homo sapiens = organism: Homo sapiens; experiment: Inhibition of IL-2 production in human whole blood; type: functional
[2] = target: Tyrosine-protein kinase SYK (Homo sapiens, UniProt P43405); experiment: Inhibition of Syk protein tyrosine kinase
Method in brief: (§1)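 DELFIA tyrosine kinase assay on neutravidin-coated plates. Substrate is biotinylated poly-Glu₄-Tyr₁, with ATP at or below Km. Compounds are tested in 10-point dose response. After 45 min at room temperature, Eu-labelled anti-phosphotyrosine is added and time-resolved fluorescence is read (ex 360/em 620 nm). IC₅₀ is the mean of ≥2 determinations in duplicate.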

[3] = target: 3-phosphoinositide-dependent protein kinase 1 (Homo sapiens, UniProt O15530); experiment: Inhibition of Phospho-inositide dependent kinase 1 (PDK1)
Method in brief: (§2)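 Serine/threonine kinase panel run through the Dundee consortium with ATP at 100 µM. IC₅₀ values are reported.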

[4] = target: MAP kinase-activated protein kinase 5 (Homo sapiens, UniProt Q8IW41); experiment: Inhibition of Protein kinase PRAK
Method in brief: (§3)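 Run externally by the Dundee consortium kinase panel with 100 µM ATP. IC50 values in µM.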

[5] = target: Cyclin-dependent kinase 4 (Homo sapiens, UniProt P11802); experiment: Inhibition of Cyclin-dependent kinase 4; method in brief: as §2
[6] = target: Proto-oncogene tyrosine-protein kinase Src (Homo sapiens, UniProt P12931); experiment: Inhibition of Src protein tyrosine kinase; method in brief: as §1
[7] = Inhibition of Calcium/calmodulin-dependent protein kinase
[8] = Inhibition of Insulin-like growth factor receptor
Method in brief: (§4)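 DELFIA tyrosine kinase assay: enzyme at 0.8 nM final, biotin-poly-Glu₄-Tyr₁ substrate, 1 µM final ATP. Ten-point dilutions from 1 µg/mL final, 45 min at room temperature. Phosphotyrosine read by Eu-anti-phosphotyrosine time-resolved fluorescence. IC₅₀ is the mean of two or more determinations in duplicate.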

Protein kinase C (PKC) = experiment: Inhibition of Protein kinase C; type: protein assay; method in brief: as §2
[9] = Inhibition of Platelet-derived growth factor receptor; method in brief: as §4
[10] = Inhibition of PHK phosphorylase kinase
[11] = target: Glycogen synthase kinase-3 beta (Homo sapiens, UniProt P49841); experiment: Inhibition of Glycogen synthase kinase-3 beta; method in brief: as §2
[12] = target: c-Jun N-terminal kinase, JNK (Homo sapiens, UniProt P45983+P53779+P45984); experiment: Inhibition of c-Jun N-terminal kinase; type: protein assay; method in brief: as §2
[13] = target: Cyclin-dependent kinase 2 (Homo sapiens, UniProt P24941); experiment: Inhibition of Cyclin-dependent kinase 2; method in brief: as §2
[14] = target: Ribosomal protein S6 kinase (P70S6K) (Homo sapiens, UniProt P23443+Q9UBS0); experiment: Inhibition of Ribosomal protein S6 kinase (P70S6K kinase); type: protein-complex assay; method in brief: as §2
[15] = target: Rho-associated protein kinase 2 (Homo sapiens, UniProt O75116); experiment: Inhibition of Protein kinase ROCK2; method in brief: as §2
[16] = target: RAC-alpha serine/threonine-protein kinase (Homo sapiens, UniProt P31749); experiment: Inhibition of Protein kinase B alpha; method in brief: as §2
Insulin receptor = Insulin receptor (Homo sapiens, UniProt P06213); experiment: Inhibition of Insulin receptor; method in brief: as §1
[17] = target: Ribosomal protein S6 kinase alpha-5 (Homo sapiens, UniProt O75582); experiment: Inhibition of MSK-1 kinase; method in brief: as §3
[18] = target: Serine/threonine-protein kinase Sgk1 (Homo sapiens, UniProt O00141); experiment: Inhibition of Serum/glucocorticoid regulated kinase; method in brief: as §2
[19] = target: Inhibitor of nuclear factor kappa-B kinase subunit alpha (Homo sapiens, UniProt O15111); experiment: Inhibition of IKK alpha kinase; method in brief: as §2
[20] = target: Tyrosine-protein kinase Lyn (Homo sapiens, UniProt P07948); experiment: Inhibition of Protein tyrosine kinase Lyn; method in brief: as §1
[21] = target: Tyrosine-protein kinase CSK (Homo sapiens) (UniProt P41240); experiment: Inhibition of Csk tyrosine kinase; conditions: concentration not given here; method in brief: as §4
[22] = target: Tyrosine-protein kinase ZAP-70 (Homo sapiens, UniProt P43403); experiment: Inhibition of Zeta-chain (TCR) associated protein kinase 70 kDa (ZAP-70)
Method in brief: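 Kinase-panel IC50 with ATP at or below the Km of each listed kinase. Each value is the mean of two or more separate determinations, each in duplicate.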

[23] = target: MAP kinase-activated protein kinase 2 (Homo sapiens, UniProt P49137); experiment: Inhibition of MAP kinase-activated protein kinase 1b/MAP kinase-activated protein kinase 2; method in brief: as §2
[24] = target: Receptor tyrosine-protein kinase erbB-2 (Homo sapiens, UniProt P04626); experiment: Inhibition of Protein kinase HER-2; method in brief: as §1
[25] = target: cAMP-dependent protein kinase (PKA) (Homo sapiens, UniProt P22694+P17612+P22612); experiment: Inhibition of Protein kinase A (PKA); type: protein assay; method in brief: as §2
[26] = target: Hepatocyte growth factor receptor (Homo sapiens, UniProt P08581); experiment: Inhibition of Hepatocyte growth factor receptor; type: cell-based; method in brief: as §1
[27] = target: AMP-activated protein kinase, AMPK; experiment: Inhibition of AMP-activated Protein Kinase; type: protein-complex assay; method in brief: as §2
[28] = target: Serine/threonine-protein kinase Chk1 (Homo sapiens, UniProt O14757); experiment: Inhibition of Serine/threonine-protein kinase Chk1; method in brief: as §3
Casein kinase II = Casein kinase II (Homo sapiens, UniProt P19784+P67870+P68400); experiment: Inhibition of Casein kinase II; type: protein-complex assay; method in brief: as §2
[29] = target: Mitogen-activated protein kinase; ERK1/ERK2 (Homo sapiens, UniProt P27361+P28482); experiment: Inhibition of Mitogen-activated protein kinase; type: protein assay; method in brief: as §2
[30] = target: Vascular endothelial growth factor receptor (Homo sapiens, UniProt P17948+P35916+P35968); experiment: Inhibition of Vascular endothelial growth factor receptor; type: protein assay; method in brief: as §1
[31] = target: Tyrosine-protein kinase ITK/TSK (Homo sapiens, UniProt Q08881); experiment: Inhibition of IL-2-inducible T-cell kinase (Itk kinase) was measured using DELFIA (dissociation enhanced lanthanide fluoroimmunoassay); method in brief: as §1
[32] = target: Inhibitor of nuclear factor kappa-B kinase subunit beta (Homo sapiens, UniProt O14920); experiment: Inhibition of IKK beta kinase; method in brief: as §2
Sequence of Inhibitor of nuclear factor kappa-B kinase subunit beta (O14920 whole entry): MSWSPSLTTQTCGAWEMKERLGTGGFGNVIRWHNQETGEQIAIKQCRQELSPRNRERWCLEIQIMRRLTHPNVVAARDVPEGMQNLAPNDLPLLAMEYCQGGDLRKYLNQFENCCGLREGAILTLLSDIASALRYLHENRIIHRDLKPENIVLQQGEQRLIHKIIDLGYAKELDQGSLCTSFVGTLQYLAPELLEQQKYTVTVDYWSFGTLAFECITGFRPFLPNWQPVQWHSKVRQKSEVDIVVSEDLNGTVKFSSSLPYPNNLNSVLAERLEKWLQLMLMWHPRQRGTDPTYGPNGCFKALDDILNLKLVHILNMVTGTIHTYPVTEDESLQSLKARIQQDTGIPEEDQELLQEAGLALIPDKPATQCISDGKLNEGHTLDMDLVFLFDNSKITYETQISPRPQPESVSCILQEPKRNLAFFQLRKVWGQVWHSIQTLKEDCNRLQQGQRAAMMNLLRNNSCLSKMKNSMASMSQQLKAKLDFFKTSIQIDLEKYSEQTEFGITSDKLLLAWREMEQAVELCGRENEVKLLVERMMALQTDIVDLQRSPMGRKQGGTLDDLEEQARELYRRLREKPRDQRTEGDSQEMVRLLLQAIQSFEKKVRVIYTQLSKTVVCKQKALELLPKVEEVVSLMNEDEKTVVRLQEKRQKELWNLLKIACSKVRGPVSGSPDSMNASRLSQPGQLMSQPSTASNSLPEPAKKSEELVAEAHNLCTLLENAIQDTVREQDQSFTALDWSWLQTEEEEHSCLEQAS

Sequence of Tyrosine-protein kinase Lck (P06239 whole entry): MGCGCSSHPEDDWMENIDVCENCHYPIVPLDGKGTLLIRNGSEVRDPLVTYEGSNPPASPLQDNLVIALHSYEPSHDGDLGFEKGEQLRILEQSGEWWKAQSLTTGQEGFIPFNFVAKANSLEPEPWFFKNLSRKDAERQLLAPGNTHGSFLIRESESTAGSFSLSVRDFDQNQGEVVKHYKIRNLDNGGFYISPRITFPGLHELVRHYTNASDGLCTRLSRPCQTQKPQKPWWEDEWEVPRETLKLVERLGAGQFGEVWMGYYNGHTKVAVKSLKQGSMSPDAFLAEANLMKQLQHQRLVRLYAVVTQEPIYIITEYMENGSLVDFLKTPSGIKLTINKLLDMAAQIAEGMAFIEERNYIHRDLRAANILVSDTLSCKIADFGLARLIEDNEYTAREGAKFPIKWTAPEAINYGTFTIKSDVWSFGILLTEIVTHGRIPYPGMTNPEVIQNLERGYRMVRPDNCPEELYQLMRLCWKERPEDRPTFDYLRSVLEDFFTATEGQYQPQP
Sequence of Ribosomal protein S6 kinase alpha-5 (O75582 whole entry): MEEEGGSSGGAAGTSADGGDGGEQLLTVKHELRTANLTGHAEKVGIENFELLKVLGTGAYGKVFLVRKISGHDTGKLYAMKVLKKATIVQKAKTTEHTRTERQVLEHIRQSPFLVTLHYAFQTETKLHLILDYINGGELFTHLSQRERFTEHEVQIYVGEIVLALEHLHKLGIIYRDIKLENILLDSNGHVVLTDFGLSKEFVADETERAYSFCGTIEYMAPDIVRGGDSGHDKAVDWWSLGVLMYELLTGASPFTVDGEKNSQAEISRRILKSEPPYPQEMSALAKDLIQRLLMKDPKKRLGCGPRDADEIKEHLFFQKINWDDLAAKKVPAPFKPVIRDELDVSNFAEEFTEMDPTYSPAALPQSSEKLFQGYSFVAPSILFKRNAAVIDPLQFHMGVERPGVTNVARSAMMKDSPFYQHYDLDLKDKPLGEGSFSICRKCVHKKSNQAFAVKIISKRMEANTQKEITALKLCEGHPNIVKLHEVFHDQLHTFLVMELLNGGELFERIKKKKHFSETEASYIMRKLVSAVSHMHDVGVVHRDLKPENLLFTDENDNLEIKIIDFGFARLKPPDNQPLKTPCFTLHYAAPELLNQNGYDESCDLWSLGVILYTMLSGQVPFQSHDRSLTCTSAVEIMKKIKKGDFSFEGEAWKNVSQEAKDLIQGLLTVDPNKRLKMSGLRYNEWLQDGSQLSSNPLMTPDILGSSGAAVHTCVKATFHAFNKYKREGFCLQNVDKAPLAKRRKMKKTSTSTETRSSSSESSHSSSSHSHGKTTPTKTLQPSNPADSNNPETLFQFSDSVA
Sequence of MAP kinase-activated protein kinase 2 (P49137 whole entry): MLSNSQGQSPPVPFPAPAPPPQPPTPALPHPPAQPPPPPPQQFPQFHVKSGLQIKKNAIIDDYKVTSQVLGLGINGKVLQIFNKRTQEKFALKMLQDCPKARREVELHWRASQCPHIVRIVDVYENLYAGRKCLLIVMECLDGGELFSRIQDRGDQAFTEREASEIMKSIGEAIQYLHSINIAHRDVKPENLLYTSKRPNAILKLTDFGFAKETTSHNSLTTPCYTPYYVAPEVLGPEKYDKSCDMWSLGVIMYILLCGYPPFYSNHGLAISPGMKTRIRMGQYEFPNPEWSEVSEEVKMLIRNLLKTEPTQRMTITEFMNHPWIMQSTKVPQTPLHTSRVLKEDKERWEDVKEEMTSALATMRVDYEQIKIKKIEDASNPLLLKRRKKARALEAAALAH
Sequence of Tyrosine-protein kinase CSK (Homo sapiens) (P41240 2-450 limits assumed): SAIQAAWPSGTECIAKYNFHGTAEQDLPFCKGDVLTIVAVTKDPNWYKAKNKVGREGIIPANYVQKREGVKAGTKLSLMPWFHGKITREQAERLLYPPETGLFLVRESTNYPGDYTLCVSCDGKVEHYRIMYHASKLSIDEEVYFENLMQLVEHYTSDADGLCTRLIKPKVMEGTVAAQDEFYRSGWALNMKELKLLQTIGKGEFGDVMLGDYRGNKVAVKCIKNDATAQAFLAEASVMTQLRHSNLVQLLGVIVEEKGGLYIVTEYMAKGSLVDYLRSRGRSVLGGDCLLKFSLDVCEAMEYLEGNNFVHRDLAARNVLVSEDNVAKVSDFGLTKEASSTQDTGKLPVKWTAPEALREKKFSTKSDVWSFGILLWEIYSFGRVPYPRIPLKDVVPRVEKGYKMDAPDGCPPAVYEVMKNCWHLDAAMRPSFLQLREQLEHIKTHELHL
Sequence of Serine/threonine-protein kinase Sgk1 (O00141 whole entry): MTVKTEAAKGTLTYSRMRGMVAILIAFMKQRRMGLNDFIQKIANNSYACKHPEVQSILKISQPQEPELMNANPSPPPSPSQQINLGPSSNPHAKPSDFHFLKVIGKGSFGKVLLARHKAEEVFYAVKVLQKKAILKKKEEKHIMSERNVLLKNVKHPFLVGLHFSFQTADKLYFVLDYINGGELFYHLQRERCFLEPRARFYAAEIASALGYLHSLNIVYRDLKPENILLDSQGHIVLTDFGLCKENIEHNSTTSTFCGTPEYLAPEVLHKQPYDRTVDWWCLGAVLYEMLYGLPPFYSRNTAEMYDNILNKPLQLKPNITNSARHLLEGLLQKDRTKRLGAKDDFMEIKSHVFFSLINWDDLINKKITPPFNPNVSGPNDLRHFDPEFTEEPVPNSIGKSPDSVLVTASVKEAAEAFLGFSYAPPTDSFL
Sequence of MAP kinase-activated protein kinase 5 (Q8IW41 whole entry): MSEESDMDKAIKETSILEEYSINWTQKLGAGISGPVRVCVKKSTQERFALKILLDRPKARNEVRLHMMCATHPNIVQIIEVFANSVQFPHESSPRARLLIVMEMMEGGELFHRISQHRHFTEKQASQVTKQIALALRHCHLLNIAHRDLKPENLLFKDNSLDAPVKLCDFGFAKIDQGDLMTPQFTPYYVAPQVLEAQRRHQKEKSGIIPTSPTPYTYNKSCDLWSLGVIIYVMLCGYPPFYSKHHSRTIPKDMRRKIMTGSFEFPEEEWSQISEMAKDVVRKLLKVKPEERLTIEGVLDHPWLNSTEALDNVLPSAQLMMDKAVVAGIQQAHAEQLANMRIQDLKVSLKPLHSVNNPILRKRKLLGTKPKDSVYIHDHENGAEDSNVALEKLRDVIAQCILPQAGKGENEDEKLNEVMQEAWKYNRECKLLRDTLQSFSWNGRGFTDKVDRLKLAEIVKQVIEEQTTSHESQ
Sequence of Tyrosine-protein kinase Lyn (P07948 whole entry): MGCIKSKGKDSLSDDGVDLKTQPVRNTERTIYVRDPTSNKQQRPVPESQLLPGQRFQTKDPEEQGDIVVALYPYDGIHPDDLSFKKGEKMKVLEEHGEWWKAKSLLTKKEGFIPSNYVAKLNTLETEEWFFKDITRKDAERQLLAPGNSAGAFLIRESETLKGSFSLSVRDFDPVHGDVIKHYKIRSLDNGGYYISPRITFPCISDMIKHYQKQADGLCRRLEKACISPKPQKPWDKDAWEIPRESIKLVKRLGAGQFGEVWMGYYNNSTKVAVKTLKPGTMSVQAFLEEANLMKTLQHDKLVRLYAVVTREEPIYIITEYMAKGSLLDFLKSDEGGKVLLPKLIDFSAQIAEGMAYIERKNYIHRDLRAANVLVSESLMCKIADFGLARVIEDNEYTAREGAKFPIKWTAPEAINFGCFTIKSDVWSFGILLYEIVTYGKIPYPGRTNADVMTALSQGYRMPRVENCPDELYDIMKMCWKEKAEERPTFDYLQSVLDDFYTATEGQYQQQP
Sequence of Cyclin-dependent kinase 4 (P11802 whole entry): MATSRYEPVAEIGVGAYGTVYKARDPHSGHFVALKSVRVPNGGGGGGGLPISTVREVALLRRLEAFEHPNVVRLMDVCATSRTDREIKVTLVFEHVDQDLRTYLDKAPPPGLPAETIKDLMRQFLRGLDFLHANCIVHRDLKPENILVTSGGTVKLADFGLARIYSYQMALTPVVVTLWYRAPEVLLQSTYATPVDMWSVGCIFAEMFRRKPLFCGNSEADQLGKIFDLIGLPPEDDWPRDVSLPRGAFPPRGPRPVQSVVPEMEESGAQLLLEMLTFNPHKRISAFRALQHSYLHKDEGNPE

Work on Cc1c(C=O)nc(O)c2c1ccc1nc(Nc3c(Cl)cccc3Cl)n(C)c12 yielded a pIC50 [1] of 6.77 and a pEC50 (Jurkat) of 6.35.
For Cc1c(/C=C/CN(C)C)nc(O)c2c1ccc1nc(Nc3c(Cl)cccc3Cl)n(C)c12, the pEC50 (tissue or blood) was 6.25, the pIC50 [1] was 8.52 and the pEC50 (Jurkat) was 8.00. The pEC50 (Homo sapiens) was 6.17.
For CCNC(=O)Cc1c(C)nc(O)c2c1ccc1nc(Nc3c(Cl)cccc3Cl)n(C)c12, the pIC50 [1] was 6.34 and the pEC50 (Jurkat) was 6.22.
Cc1nc(O)c2c(cc(CNCCO)c3nc(Nc4c(Cl)cccc4Cl)n(C)c32)c1C gave a pIC50 [1] of 7.59 and a pEC50 (Jurkat) of 6.92.
In the case of C=Cc1nc(O)c2c(ccc3nc(Nc4c(Cl)cccc4Cl)n(C)c32)c1C, the pEC50 (tissue or blood) was 6.05, the pIC50 [1] was 7.35 and the pEC50 (Jurkat) was 7.70. It also gave a pEC50 (Homo sapiens) of 4.92.
Cc1c(/C=C/CN(C)Cc2ccccc2)nc(O)c2c1ccc1nc(Nc3c(Cl)cccc3Cl)n(C)c12 gave a pIC50 [1] of 8.00 and a pEC50 (Jurkat) of 6.70.
With CCOC(=O)Cc1c(C)nc(O)c2c1ccc1nc(Nc3c(Cl)cccc3Cl)n(C)c12 the pIC50 [1] was 6.15 and the pEC50 (Jurkat) was 6.85.
Compound Cc1nc(O)c2c(cc(-c3ccc(F)nc3F)c3nc(Nc4c(Cl)cccc4Cl)n(C)c32)c1C has a pIC50 [1] of 7.30 and a pEC50 (Jurkat) of 6.43.
With Cc1c(CNCc2ccccc2)nc(O)c2c1ccc1nc(Nc3c(Cl)cccc3Cl)n(C)c12 the pIC50 [1] was 5.70 and the pEC50 (Jurkat) was 5.38.
Cc1nc(O)c2c(ccc3nc(Nc4c(Cl)cccc4Cl)n(C)c32)c1C showed a pIC50 [1] of 7.64, a pEC50 (Jurkat) of 6.89 and a pEC50 (Homo sapiens) of 5.96.
COC(=O)CCc1nc(O)c2c(ccc3nc(Nc4c(Cl)cccc4Cl)n(C)c32)c1C gave a pIC50 [1] of 6.44 and a pEC50 (Jurkat) of 6.64.
Work on Cc1nc(O)c2c(ccc3nc(Nc4c(Cl)cccc4Cl)n(C)c32)c1CCN1CCOCC1 yielded a pIC50 [1] of 7.52 and a pEC50 (Jurkat) of 6.57.
CCN(CC)C/C=C/c1nc(O)c2c(ccc3nc(Nc4c(Cl)cccc4Cl)n(C)c32)c1C showed a pIC50 [2] of under 4.40, a pIC50 [3] of under 6.00 and a pIC50 [4] of under 6.00. It also gave a pIC50 [5] of under 4.00, a pIC50 [6] of 9.70 and a pEC50 (tissue or blood) of 6.89. For the same compound, the pIC50 [7] was under 4.00, the pIC50 [8] was under 4.00 and the IC50 (Protein kinase C (PKC)) was over 300000 nM. It also gave a pIC50 [9] of 8.10, a pIC50 [10] of under 6.00 and a pIC50 [11] of under 6.00. It also gave an IC50 [12] of over 1000 nM, a pIC50 [13] of under 6.00 and a pIC50 [14] of under 6.00. The pIC50 [15] was under 6.00, the pIC50 [16] was under 6.00 and the pIC50 (Insulin receptor) was under 4.00. It also gave a pIC50 [17] of under 6.00, a pIC50 [18] of under 6.00 and a pIC50 [19] of 4.30. It also gave a pIC50 [20] of 8.70, an inhibition [21] of 87% and a pIC50 [22] of 6.40. It also gave a pIC50 [23] of under 6.00, a pIC50 [24] of under 5.00 and an IC50 [25] of over 100000 nM. The pIC50 [26] was under 4.00, the pIC50 [27] was under 6.00 and the pIC50 [28] was under 6.00. The pIC50 (Casein kinase II) was under 6.00, the pEC50 (Jurkat) was 8.15 and the IC50 [29] was over 30000 nM. The IC50 [30] was over 100000 nM, the pEC50 (Homo sapiens) was 5.74 and the pIC50 [31] was under 5.00. It also gave a pIC50 [32] of 4.30.
Work on CCn1c(Nc2c(Cl)cccc2Cl)nc2ccc3c(C)c(C)nc(O)c3c21 yielded a pIC50 [1] of under 5.60.
Work on Cc1c(/C=C/CN2CCOCC2)nc(O)c2c1ccc1nc(Nc3c(Cl)cccc3Cl)n(C)c12 yielded a pEC50 (tissue or blood) of 6.77, a pIC50 [1] of 8.40 and a pEC50 (Jurkat) of 7.52.
Cc1nc(O)c2c(ccc3nc(Nc4c(Cl)cccc4Cl)n(C)c32)c1CC(=O)N1CCN(C)CC1 gave a pIC50 [1] of 6.36 and a pEC50 (Jurkat) of 5.92.
In the case of Cc1nc(O)c2c(ccc3nc(Nc4c(Cl)cccc4Cl)n(C)c32)c1CC(=O)N1CCOCC1, the pIC50 [1] was 6.92 and the pEC50 (Jurkat) was 6.18.
